According to ChEMBL document CHEMBL3044632, “Synthesis, crystal structure, and biological activity of 4-methyl-1,2,3-thiadiazole-containing 1,2,4-triazolo[3,4-b][1,3,4]thiadiazoles” (J Agric Food Chem, 2010):

How the values were obtained:
Cercospora beticola = test: Fungicide activity against Cercospora beticola assessed as growth inhibition at 50 ug/mL at 24 to 26 degC measured after 2 days; format: functional; conditions: 48 h, read-out: GI
Tobacco mosaic virus [1] = test: Antiviral activity against Tobacco mosaic virus (TMV) infected leaves assessed as viral inhibition at 100 ug/mL at 25 degC for 72 hr; format: functional
Outline: (§1)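 Systemic acquired resistance induction was assayed in a tobacco–TMV system. The antivirus inhibition ratio was calculated from the average number of viral lesions on inoculated leaves, relative to the corresponding control.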

Fusarium oxysporum = test: Fungicide activity against Fusarium oxysporum assessed as growth inhibition at 50 ug/mL at 24 to 26 degC measured after 2 days; format: functional; conditions: 48 h, read-out: GI
[2] = tested on: Botryosphaeria berengeriana; test: Fungicide activity against Botryosphaeria berengeriana assessed as growth inhibition at 50 ug/mL at 24 to 26 degC measured after 2 days; format: functional; conditions: 48 h, read-out: GI
Mycosphaerella arachidis = test: Fungicide activity against Mycosphaerella arachidis assessed as growth inhibition at 50 ug/mL at 24 to 26 degC measured after 2 days; format: functional; conditions: 48 h, read-out: GI
Phytophthora infestans = test: Fungicide activity against Phytophthora infestans assessed as growth inhibition at 50 ug/mL at 24 to 26 degC measured after 2 days; format: functional; conditions: 48 h, read-out: GI
Alternaria solani = test: Fungicide activity against Alternaria solani assessed as growth inhibition at 50 ug/mL at 24 to 26 degC measured after 2 days; format: functional; conditions: 48 h, read-out: GI
Botrytis cinerea = test: Fungicide activity against Botryotinia fuckeliana assessed as growth inhibition at 50 ug/mL at 24 to 26 degC measured after 2 days; format: functional; conditions: 48 h, read-out: GI
Colletotrichum lagenaria = test: Fungicide activity against Colletotrichum lagenaria assessed as growth inhibition at 50 ug/mL at 24 to 26 degC measured after 2 days; format: functional; conditions: 48 h, read-out: GI
Thanatephorus cucumeris = test: Fungicide activity against Thanatephorus cucumeris assessed as growth inhibition at 50 ug/mL at 24 to 26 degC measured after 2 days; format: functional; conditions: 48 h, read-out: GI
Tobacco mosaic virus [3] = test: Antiviral activity against Tobacco mosaic virus (TMV) infected leaves assessed as viral inhibition at 500 ug/mL at 25 degC for 72 hr; format: functional; outline: as §1
Nicotiana tabacum = test: Phytotoxicity against Nicotiana tabacum (tobacco) plant at 50 to 500 ug/mL; format: organism-based; conditions: in vivo
Fusarium graminearum = test: Fungicide activity against Fusarium graminearum assessed as growth inhibition at 50 ug/mL at 24 to 26 degC measured after 2 days; format: functional; conditions: 48 h, read-out: GI
Tobacco mosaic virus [4] = test: Antiviral activity against Tobacco mosaic virus (TMV) infected leaves assessed as viral inhibition at 50 ug/mL at 25 degC for 72 hr; format: functional; outline: as §1
Puccinia triticina = test: Fungicide activity against Puccinia triticina assessed as growth inhibition at 50 ug/mL at 24 to 26 degC measured after 2 days; format: functional; conditions: 48 h, read-out: GI

Row | Structure (SMILES) | inhibition of growth at 50 µg/mL (Cercospora beticola) | inhibition at 100 µg/mL (Tobacco mosaic virus [1]) | inhibition of growth at 50 µg/mL (Fusarium oxysporum) | inhibition of growth at 50 µg/mL [2] | inhibition of growth at 50 µg/mL (Mycosphaerella arachidis) | inhibition of growth at 50 µg/mL (Phytophthora infestans) | inhibition of growth at 50 µg/mL (Alternaria solani) | inhibition of growth at 50 µg/mL (Botrytis cinerea) | inhibition of growth at 50 µg/mL (Colletotrichum lagenaria) | inhibition of growth at 50 µg/mL (Thanatephorus cucumeris) | inhibition at 500 µg/mL (Tobacco mosaic virus [3]) | Activity (Nicotiana tabacum) | inhibition of growth at 50 µg/mL (Fusarium graminearum) | inhibition at 50 µg/mL (Tobacco mosaic virus [4]) | inhibition of growth at 50 µg/mL (Puccinia triticina)
1 | Cc1nnsc1C1=NNC2SC(c3cccc(F)c3)=NN12 (stereo not drawn) | 27.3% | 24.2% | 10% | 54.1% | 23.5% | 0% | 37.1% | 75% | 0% | 32.8% | 30.7% | Toxic | 40.5% |  | 
2 | CCCC1=NN2C(c3snnc3C)=NNC2S1 (stereo not drawn) | 33.3% |  | 93% | 40.5% | 62.1% | 75.8% | 34.4% | 84.9% | 50% | 77.8% |  | Toxic | 75% | 0% | 
3 | COc1ccccc1C1=NN2C(c3snnc3C)=NNC2S1 (stereo not drawn) | 30% |  | 17.2% | 24.4% | 25% | 11.1% | 30% | 50% | 27.3% | 32.8% |  | Toxic | 18.2% | 40% | 
4 | Cc1nnsc1C1=NNC2SC(c3ccco3)=NN12 (stereo not drawn) | 42.9% | 20% | 22.2% | 29% | 36.4% | 14.7% | 43.3% |  | 0% | 45.1% | 23.5% | Toxic |  |  | 21%
5 | Cc1nnsc1C1=NNC2SC(c3c(-c4ccccc4)noc3C)=NN12 (stereo not drawn) | 10% |  | 13.8% | 8.9% | 30% | 7.4% | 33.3% | 46.2% | 13.6% | 25.4% |  | Toxic | 27.3% | 14.6% | 
6 | Cc1nnsc1C1=NNC2SC(/C=C/c3ccccc3)=NN12 (stereo not drawn) | 13.3% | 16.7% | 9.1% | 40.5% | 27.6% | 18.2% | 31.3% | 81.8% | 26.9% | 33.3% | 27.8% | Toxic | 17.5% |  | 
7 | COc1cccc(C2=NN3C(c4snnc4C)=NNC3S2)c1 (stereo not drawn) | 14.3% |  | 19.4% | 45.2% | 18.2% | 17.3% | 23.3% |  | 0% | 60.8% |  | Toxic |  | 0% | 31.6%
8 | Cc1nnsc1C1=NNC2SC(c3ccc(F)cc3)=NN12 (stereo not drawn) | 7.1% |  | 9.3% | 18.6% | 33.1% | 15.6% | 26.3% | 53.3% | 10.3% | 11.3% |  | Toxic | 14.3% | 0% | 
9 | Cc1nnsc1C1=NNC2SC(c3cccc(OC(F)(F)F)c3)=NN12 (stereo not drawn) | 35.7% | 30% | 18.6% | 25.6% | 23.1% | 17.8% | 23.7% | 68.9% | 13.8% | 35.2% | 37.5% | Toxic | 4.8% |  | 
10 | Cc1nnsc1C1=NNC2SC(c3c(Cl)cccc3Cl)=NN12 (stereo not drawn) | 28.6% |  | 13.9% | 37.2% | 23.1% | 20% | 23.7% | 64.4% | 20.7% | 42.3% |  | Toxic | 14.3% | 12.5% | 
11 | Cc1nnsc1C1=NNC2SC(c3ccccc3F)=NN12 (stereo not drawn) | 23.8% | 9.5% | 19.4% | 24.2% | 18.2% | 20% | 40% |  | 11.8% | 58.8% | 53.6% | Toxic |  |  | 21.1%
12 | Cc1nnsc1C1=NNC2SC(COc3ccc(Cl)cc3Cl)=NN12 (stereo not drawn) | 20% |  | 3% | 23.8% | 31% | 12.1% | 31.3% |  | 19.2% | 33.3% |  | Toxic | 12.5% | 0% | 
13 | Cc1nnsc1C1=NNC2SC(CCl)=NN12 (stereo not drawn) | 21.4% |  | 25% | 33.3% | 34.8% | 11.4% | 23.8% | 65.2% | 4.3% | 38.4% |  | Toxic | 33.3% | 29.2% | 
14 | Cc1nnsc1C1=NNC2SC(C(C)(C)C)=NN12 (stereo not drawn) | 23.8% |  | 13.9% | 17.7% | 36.4% | 14.7% | 16.7% |  | 5.88% | 56.7% |  | Toxic |  | 7.89% | 26.3%
